# ChEMBL document CHEMBL1143731, “Synthesis and pharmacological testing of polyaminoquinolines as blockers of the apamin-sensitive Ca2+-activated K+ channel (SK(Ca))” (Bioorg Med Chem, 2007)
# Experiments:
# [1] = molecular target: Small conductance calcium-activated potassium channel protein 3 (Rattus norvegicus, UniProt P70605); assay: Inhibition of SKca channel-mediated after-hypepolarization in rat sympathetic neurons; format: cell-based, Sympathetic neuron
# Method in brief: (§1)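 Rat sympathetic neurones (SK3 SKCa), short-term tissue culture. Action potentials evoked by depolarizing current pulses; afterhyperpolarization amplitude measured before, during and after compound applied in external solution at 2–4 concentrations, at least three neurones. Dequalinium reference in each assay. Hill fits with common Hill coefficient and maximum inhibition per assay gave IC50; EMR = test/dequalinium concentration for 50% AHP inhibition, by simultaneous weighted nonlinear least squares.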
# [2] = molecular target: Small conductance calcium-activated potassium channel protein 3 (Rattus norvegicus) (UniProt P70605); assay: Ratio of concentration drug to dequalinium to cause 50% inhibition of SKca channel-mediated after-hypepolarization in rat sympathetic neurons; format: cell-based; conditions: Sympathetic neuron; method in brief: as §1
# Sequence of Small conductance calcium-activated potassium channel protein 3 (Rattus norvegicus) (P70605 whole entry): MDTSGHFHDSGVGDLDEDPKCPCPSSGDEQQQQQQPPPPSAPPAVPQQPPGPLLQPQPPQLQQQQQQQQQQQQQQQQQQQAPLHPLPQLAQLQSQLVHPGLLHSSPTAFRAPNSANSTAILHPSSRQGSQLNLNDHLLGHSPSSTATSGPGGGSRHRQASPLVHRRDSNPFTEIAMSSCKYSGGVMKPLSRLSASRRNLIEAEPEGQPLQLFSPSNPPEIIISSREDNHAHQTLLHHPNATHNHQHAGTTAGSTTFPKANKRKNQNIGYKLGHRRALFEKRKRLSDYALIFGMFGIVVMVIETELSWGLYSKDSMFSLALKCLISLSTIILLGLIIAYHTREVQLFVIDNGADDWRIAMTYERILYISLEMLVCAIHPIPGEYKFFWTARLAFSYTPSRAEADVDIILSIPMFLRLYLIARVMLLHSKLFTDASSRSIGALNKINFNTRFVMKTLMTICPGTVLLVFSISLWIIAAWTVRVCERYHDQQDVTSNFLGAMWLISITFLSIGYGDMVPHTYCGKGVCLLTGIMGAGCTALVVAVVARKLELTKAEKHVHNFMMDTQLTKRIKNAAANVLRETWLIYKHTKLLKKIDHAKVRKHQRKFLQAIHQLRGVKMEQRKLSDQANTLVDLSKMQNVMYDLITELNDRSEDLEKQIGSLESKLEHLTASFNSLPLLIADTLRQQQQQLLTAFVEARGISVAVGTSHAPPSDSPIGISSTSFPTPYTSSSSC
# Sequence of Small conductance calcium-activated potassium channel protein 3 (P70605 whole entry): as above
IC50 [1],EMR [2],SMILES
130 nM,0.23,c1ccc2c(NCCCCCN(CCCNc3ccnc4ccccc34)Cc3cc(OCCCNc4ccnc5ccccc45)cc(OCCCNc4ccnc5ccccc45)c3)ccnc2c1
,0.1,Nc1cc[n+](CCCC=C(CCCC[n+]2ccc(N)c3ccccc32)CCCC[n+]2ccc(N)c3ccccc32)c2ccccc12
,1,Cc1cc(N)c2ccccc2[n+]1CCCCCCCCCC[n+]1c(C)cc(N)c2ccccc21
220 nM,0.26,c1ccc2c(NCCCNc3cc(OCCCNc4ccnc5ccccc45)cc(OCCCNc4ccnc5ccccc45)c3)ccnc2c1
17000 nM,33,N=C(N)NCCCNC(=O)/C=C/C(=O)N(CCCNC(=N)N)Cc1ccc(-c2ccc(CN)cc2)cc1
490 nM,0.59,NCCCCCCCCN(CCCNc1ccnc2ccccc12)C(=O)/C=C/C(=O)NCCCNc1ccnc2ccccc12
130 nM,0.23,c1cc(OCCCNc2ccnc3ccccc23)c(OCCCNc2ccnc3ccccc23)c(OCCCNc2ccnc3ccccc23)c1
> 30000 nM,,N=C(N)NCCCNC(=O)/C=C\C(=O)N(CCCCCCCCN)CCCNC(=N)N
27000 nM,,N=C(N)NCCCNC(=O)/C=C/C(=O)N(CCCCCCCCN)CCCNC(=N)N
25000 nM,,NC(N)=NCc1ccc(/C=C\c2ccc(CN=C(N)N)cc2)cc1
270 nM,0.31,c1ccc2c(NCCCOc3ccc(CCNc4ccnc5ccccc45)cc3OCCCNc3ccnc4ccccc34)ccnc2c1
,59,N=C(N)NCc1ccc(/C=C\c2ccc(CNC(=N)N)cc2)cc1
360 nM,0.48,c1ccc2c(NCCCNCc3cc(OCCCNc4ccnc5ccccc45)cc(OCCCNc4ccnc5ccccc45)c3)ccnc2c1
93 nM,0.17,c1ccc2c(NCCCCCN(CCCNc3ccnc4ccccc34)c3cc(OCCCNc4ccnc5ccccc45)cc(OCCCNc4ccnc5ccccc45)c3)ccnc2c1
86 nM,0.16,CC[n+]1ccc(NCCCOc2cccc(OCCCNc3cc[n+](CC)c4ccccc34)c2OCCCNc2cc[n+](CC)c3ccccc23)c2ccccc21

SMILES,IC50 [1],EMR [2]
c1ccc2c(c1)c1cc[n+]2CCCCC[n+]2ccc(c3ccccc32)NCCCCCN1,,0.003
c1cc2cc(c1)C[n+]1ccc(c3ccccc31)NCc1ccc(cc1)CNc1cc[n+](c3ccccc13)C2,,0.01
